Source: ChEMBL document CHEMBL3414455, “Boronic species as promising inhibitors of the Staphylococcus aureus NorA efflux pump: study of 6-substituted pyridine-3-boronic acid derivatives” (Eur J Med Chem, 2015)
In brackets after ≈: the same amount, converted by molar mass.

What was measured:
[1] = biological target: T1, Quinolone resistance protein NorA (Staphylococcus aureus) (UniProt P0A0J7); assay: Inhibition of NorA in fluoroquinolone-resistant Staphylococcus aureus 1199B assessed as minimum modulatory concentration require to potentiate 16 ug/ml norfloxacin-induced antibacterial activity
T1 sequence (whole entry): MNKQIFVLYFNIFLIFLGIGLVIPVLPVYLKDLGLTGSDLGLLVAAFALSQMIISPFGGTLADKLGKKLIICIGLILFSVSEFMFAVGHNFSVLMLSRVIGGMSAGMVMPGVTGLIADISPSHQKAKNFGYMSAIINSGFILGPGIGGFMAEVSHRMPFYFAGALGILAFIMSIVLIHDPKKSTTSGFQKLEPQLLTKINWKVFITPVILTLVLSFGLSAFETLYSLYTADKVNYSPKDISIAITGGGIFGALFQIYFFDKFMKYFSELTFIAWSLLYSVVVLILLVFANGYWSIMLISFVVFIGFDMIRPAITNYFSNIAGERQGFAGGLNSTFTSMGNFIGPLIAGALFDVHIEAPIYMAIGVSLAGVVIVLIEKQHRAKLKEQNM

Staphylococcus aureus [2] = assay: Antibacterial activity against methicillin-susceptible […] Staphylococcus aureus ATCC 25923 after 24 hrs by two fold microdilution method; type: functional; conditions: ATCC 25923, 24 h
Procedure, shortened: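 Broth microdilution in Mueller-Hinton broth, about 10^6 CFU/mL per well, inoculum from an 18 h culture at 37°C. Compounds were dissolved in DMSO and tested in twofold serial dilutions, top 128 mg/L, or the highest fully soluble level (at least 16 mg/L). MIC is the lowest concentration giving complete growth inhibition after 24 h at 37°C, read at 620 nm and visually, in duplicate.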

Staphylococcus aureus [3] = assay: Antibacterial activity against fluoroquinolone-resistant Staphylococcus aureus 1199B overexpressing NorA after 24 hrs by two fold microdilution method; type: functional
[4] = biological target: T1, Quinolone resistance protein NorA (Staphylococcus aureus); assay: Inhibition of NorA in fluoroquinolone-resistant Staphylococcus aureus 1199B assessed as minimum modulatory concentration require to potentiate 4 ug/ml ciprofloxacin-induced antibacterial activity
[5] = Cytotoxicity against human KB cells assessed as growth inhibition at 10 uM after 72 hrs by MTS assay relative to control; type: cell-based; conditions: read-out: GI
Procedure, shortened: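 KB cells were grown in D-MEM with 10% FCS at 37°C under 5% CO2. Compounds in DMSO (1% final) were added 24 h after plating, and cells were exposed for 72 h. MTS was then added for 3 h and absorbance read at 490 nm. Inhibition = (1 − OD treated/OD DMSO control) × 100, in triplicate. Docetaxel 0.15 nM served as positive control.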

[6] = biological target: T1, Quinolone resistance protein NorA (Staphylococcus aureus); assay: Inhibition of NorA in fluoroquinolone-resistant Staphylococcus aureus 1199B assessed as minimum modulatory concentration require to potentiate 2 ug/ml ciprofloxacin-induced antibacterial activity
Staphylococcus aureus [7] = assay: microbe, parasite or virus in culture; conditions: 1199B, 24 h
[8] = Cytotoxicity against human KB cells assessed as growth inhibition at 10^-6 M after 72 hrs by MTS assay relative to control; type: cell-based; conditions: read-out: GI
[9] = biological target: T1, Quinolone resistance protein NorA (Staphylococcus aureus); assay: Inhibition of NorA in fluoroquinolone-resistant Staphylococcus aureus 1199B assessed as minimum modulatory concentration require to potentiate 2 ug/ml ciprofloxacin-induced antibacterial activity at MMC relative to control
[10] = biological target: T1, Quinolone resistance protein NorA (Staphylococcus aureus); assay: Inhibition of NorA in fluoroquinolone-resistant Staphylococcus aureus 1199B assessed as increase in ethidium bromide uptake at 20 ug/ml after 20 mins by fluorimetry relative to control
Procedure, shortened: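 Mid-log cells (overnight culture diluted 20-fold, 3.5 h, 37°C, 130 rpm) resuspended in Mueller-Hinton broth containing 10 mg/L EtBr, 37°C; compound added at 10 min (final 20 mg/L), fluorescence (ex 530/em 600 nm) followed 20 more min; rise over pre-addition baseline; reserpine 5 and 20 µg/mL positive, 1.6% DMSO negative; two or three experiments.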

[11] = biological target: ATP-dependent translocase ABCB1 (Homo sapiens, UniProt P08183); assay: Inhibition of MDR1 in human NCI-ADR-RES cells assessed as increase in rhodamine-123 uptake at 1 to 100 uM after 1 hr by fluorescence assay; type: cell-based
Procedure, shortened: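 NCI/ADR-RES cells (P-gp overexpressing) were seeded at 60,000/well in RPMI. After 24 h they were washed with PBS and given compound (100, 10, 1 µM) plus 12.5 µM rhodamine 123 in FCS-free medium for 1 h at 37°C, 5% CO2. Cells were then washed, lysed in 20 mM Tris pH 7.7 with 0.2% SDS, and fluorescence read at 507/528 nm.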

| SMILES | MMC [1] [µg/mL] | MIC (Staphylococcus aureus [2]) [µg/mL] | MIC (Staphylococcus aureus [3]) [µg/mL] | MMC [4] [µg/mL] | inhibition at 72 h, 10 µM [5] [%] | MMC [6] | MIC (Staphylococcus aureus [7]) [µg/mL] | inhibition at 72 h, 1 µM [8] [%] | fold change (FC) [9] | inhibition [10] [%] | inhibition (INH) [11] |
| --- | --- | --- | --- | --- | --- | --- | --- | --- | --- | --- | --- |
| OB(O)c1ccc(OCCc2ccccc2)nc1 | 16 | > 128 | > 128 | 1 | 28 | 65.8 µM | – | – | – | – | – |
| O=C(O)c1cn(C2CC2)c2cc(N3CCNCC3)c(F)cc2c1=O [CIPROFLOXACIN] | – | – | 8 (≈ 24.1 µM) | – | – | – | 0.5 (≈ 1.51 µM) | – | – | – | – |
| OB(O)c1ccc(Oc2ccccc2)nc1 | 128 | > 128 | > 128 | 2 | 14 | 298 µM | – | – | – | – | – |
| CCCCCOc1ccc(B(O)O)cn1 | 64 | > 128 | > 128 | 2 | 16 | 306 µM | – | – | – | – | – |
| COC(=O)[C@H]1[C@H]2C[C@@H]3c4[nH]c5cc(OC)ccc5c4CCN3C[C@H]2C[C@@H](OC(=O)c2cc(OC)c(OC)c(OC)c2)[C@@H]1OC | – | – | – | – | – | 6.57 µM | – | – | – | – | – |
| COc1cc(COc2ccc(B(O)O)cn2)cc(OC)c1OC | – | > 128 | > 128 | 8 | 3 | – | – | – | – | – | – |
| Cc1cc(B(O)O)cnc1OCc1ccccc1 | 8 | – | > 128 | 4 | 15 | 65.8 µM | – | – | – | – | – |
| OB(O)c1ccc(Oc2ccc(Cl)cc2Cl)nc1 | 32 | – | 128 (≈ 451 µM) | 1 | 1 | 56.4 µM | – | – | – | – | – |
| OB(O)c1ccc(NCc2ccccc2)nc1 | – | > 128 | > 128 | 32 | 0 | 561 µM | – | – | – | – | – |
| OB(O)c1cncc(OCc2ccccc2)c1 | – | > 128 | > 128 | 8 | 0 | > 128 µg/mL | – | – | – | – | – |
| OB(O)c1ccc(OCc2ccc(Cl)c(Cl)c2)nc1 | – | – | 16 (≈ 53.7 µM) | 0.125 | 44 | 3.35 µM | – | 0 | – | – | – |
| OB(O)c1ccc(OCc2ccc3c(c2)OCO3)nc1 | – | > 128 | > 128 | 64 | 0 | – | – | – | – | – | – |
| CC1(C)S[C@@H]2[C@H](NC(=O)[C@H](N)c3ccccc3)C(=O)N2[C@H]1C(=O)O [AMPICILLIN] | – | 0.25 (≈ 0.715 µM) | – | – | – | – | – | – | – | – | – |
| CCCCCCCOc1ccc(B(O)O)cn1 | 8 | > 16 | > 16 | 0.5 | 73 | 33.7 µM | – | – | – | – | – |
| OB(O)c1ccc(SCc2ccccc2)nc1 | 16 | 64 (≈ 261 µM) | 64 (≈ 261 µM) | 0.5 | 8 | 65.3 µM | – | – | – | – | – |
| CCCCCCCCCCCCOc1ccc(B(O)O)cn1 | – | > 16 | > 16 | > 16 | 13 | > 16 µg/mL | – | – | – | – | – |
| OB(O)c1ccc(OCCCc2ccccc2)nc1 | 8 | > 128 | > 128 | 0.5 | 83 | 15.6 µM | – | 9 | 4 | 43 | Not Active |
| CCCCOc1ccc(B(O)O)cn1 | 64 | > 128 | > 128 | 2 | 1 | 328 µM | – | – | – | – | – |
| OB(O)c1ccc(OCc2ccc(Cl)cc2)nc1 | 16 | ≥ 128 | 128 (≈ 486 µM) | 1 | 33 | 121 µM | – | – | – | – | – |
| OB(O)c1ccc(OCCCCCCCc2ccccc2)nc1 | – | > 16 | > 16 | 0.5 | 62 | 12.8 µM | – | – | – | – | – |
| OB(O)c1ccc(OCc2ccc(F)cc2)nc1 | 64 | > 128 | > 128 | 2 | 8 | 130 µM | – | – | – | – | – |
| OB(O)c1ccc(OCc2ccccc2)nc1 | 32 | > 128 | > 128 | 1 | – | 69.8 µM | – | – | 4 | – | – |
| CCCCCCOc1ccc(B(O)O)cn1 | 16 | – | > 128 | 2 | 46 | 71.7 µM | – | – | – | – | – |
| CCn1cc(C(=O)O)c(=O)c2cc(F)c(N3CCNCC3)cc21 [NORFLOXACIN] | – | – | 64 (≈ 200 µM) | – | – | – | – | – | – | – | – |
| CCCOc1ccc(B(O)O)cn1 | > 128 | > 128 | > 128 | 4 | 0 | > 128 µg/mL | – | – | – | – | – |
| OB(O)c1ccc(OCCCCc2ccccc2)nc1 | 8 | 64 (≈ 236 µM) | 32 (≈ 118 µM) | 0.25 | 13 | 14.8 µM | – | – | 4 | 42 | Not Active |
| OB(O)c1ccc(OCCCCCc2ccccc2)nc1 | – | – | 16 (≈ 56.1 µM) | 2 | 60 | 14 µM | – | 6 | – | – | – |
| OB(O)c1ccc(OCCCCCCc2ccccc2)nc1 | – | > 16 | > 16 | 0.5 | 46 | 13.4 µM | – | – | – | – | – |
